Measurements published in ChEMBL document CHEMBL1250434, “A novel achiral seco-cyclopropylpyrido[e]indolone (CPyI) analog of CC-1065 and the duocarmycins: synthesis, DNA interactions, in vivo anticancer and anti-parasitic evaluation” (Bioorg Med Chem, 2010).

How the values were obtained:
[1] = test system: SK-MEL-2; assay: Cytotoxicity against human SK-MEL-2 cells after 48 hrs by sulforhodamine B assay; format: functional; settings: SK-MEL-2, 48 h, read-out: pLC50 (the source's name) (converted)
Summary of the method: (§1)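 NCI human cancer cell line panel. Continuous 48 h drug exposure, viability by sulforhodamine B. GI50, TGI and LC50 derived from dose–response curves.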

[2] = test system: SK-MEL-28; assay: Cytotoxicity against human SK-MEL-28 cells after 48 hrs by sulforhodamine B assay; format: functional; settings: SK-MEL-28, 48 h, read-out: pLC50 (the source's name) (converted); summary of the method: as §1
[3] = test system: UACC-62; assay: Cytotoxicity against human UACC62 cells after 48 hrs by sulforhodamine B assay; format: functional; settings: UACC-62, 48 h, read-out: pLC50 (the source's name) (converted); summary of the method: as §1
[4] = test system: IGROV-1; assay: Cytotoxicity against human IGROV1 cells after 48 hrs by sulforhodamine B assay; format: functional; settings: IGROV-1, 48 h, read-out: pLC50 (the source's name) (converted); summary of the method: as §1
[5] = test system: OVCAR-3; assay: Cytotoxicity against human OVCAR-3 cells after 48 hrs by sulforhodamine B assay; format: functional; settings: OVCAR-3, 48 h, read-out: pLC50 (the source's name) (converted); summary of the method: as §1
[6] = test system: OVCAR-4; assay: Cytotoxicity against human OVCAR4 cells after 48 hrs by sulforhodamine B assay; format: functional; settings: OVCAR-4, 48 h, read-out: pLC50 (the source's name) (converted); summary of the method: as §1
[7] = test system: OVCAR-8; assay: Cytotoxicity against human OVCAR8 cells after 48 hrs by sulforhodamine B assay; format: functional; settings: OVCAR-8, 48 h, read-out: pLC50 (the source's name) (converted); summary of the method: as §1
[8] = test system: SK-OV-3; assay: Cytotoxicity against human SKOV3 cells after 48 hrs by sulforhodamine B assay; format: functional; settings: SK-OV-3, 48 h, read-out: pLC50 (the source's name) (converted); summary of the method: as §1
[9] = test system: 786-0; assay: Cytotoxicity against human 786-0 cells after 48 hrs by sulforhodamine B assay; format: functional; settings: 786-0, 48 h, read-out: pLC50 (the source's name) (converted); summary of the method: as §1
[10] = test system: CAKI-1; assay: Cytotoxicity against human Caki1 cells after 48 hrs by sulforhodamine B assay; format: functional; settings: CAKI-1, 48 h, read-out: pLC50 (the source's name) (converted); summary of the method: as §1
[11] = test system: UO-31; assay: Cytotoxicity against human UO31 cells after 48 hrs by sulforhodamine B assay; format: functional; settings: UO-31, 48 h, read-out: pLC50 (the source's name) (converted); summary of the method: as §1
[12] = test system: PC-3; assay: Cytotoxicity against human PC3 cells after 48 hrs by sulforhodamine B assay; format: functional; settings: PC-3, 48 h, read-out: pLC50 (the source's name) (converted); summary of the method: as §1
[13] = test system: DU-145; assay: Cytotoxicity against human DU145 cells after 48 hrs by sulforhodamine B assay; format: functional; settings: DU-145, 48 h, read-out: pLC50 (the source's name) (converted); summary of the method: as §1
[14] = Cytotoxicity against human Hs 578T cells after 48 hrs by sulforhodamine B assay; format: functional; settings: read-out: pLC50 (the source's name) (converted); summary of the method: as §1
[15] = test system: BT-549; assay: Cytotoxicity against human BT549 cells after 48 hrs by sulforhodamine B assay; format: functional; settings: BT-549, 48 h, read-out: pLC50 (the source's name) (converted); summary of the method: as §1
[16] = test system: T47D; assay: Cytotoxicity against human T47D cells after 48 hrs by sulforhodamine B assay; format: functional; settings: read-out: pLC50 (the source's name) (converted); summary of the method: as §1
[17] = Antitumor activity against mouse B16F0 cells xenografted in C57/BL/6J mouse assessed as […] at 10 mg/kg, ip administered on day 1, 5, and 9 measured after 16 days; format: functional; settings: route intraperitoneal
Summary of the method: (§2)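 Female C57/BL/6J mice, 5–7 weeks old, 8 per group. Given 200,000 cultured B16-F0 cells (PBS-washed, not mouse-passaged) sc in the left flank on day 0. Dosed 10 mg/kg ip in 1:2 PET/5% glucose on days 1, 5 and 9; controls received vehicle. Tumours measured by caliper about every other day. Volume = length × width². Measurements stopped when 50% of the group had died.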

[18] = Antitumor activity against mouse B16F0 cells xenografted in C57/BL/6J mouse assessed as […] at 10 mg/kg, ip administered on day 1, 5, and 9 measured after 21 days; format: functional; settings: route intraperitoneal; summary of the method: as §2
[19] = test system: Mus musculus; assay: Toxicity in mouse B16F0 cells xenografted C57/BL/6J mouse assessed as reduction of body weight at 10 mg/kg, ip administered on day 1, 5, and 9 measured after 21 days; format: organism-based; design: dose 10 mg/kg, route intraperitoneal; settings: in vivo, 504 h
Summary of the method: (§3)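 Female C57/BL/6J mice, 5–7 weeks old, 8 per group, carrying sc B16-F0 flank tumours implanted day 0. Dosed 10 mg/kg ip in 1:2 PET/5% glucose on days 1, 5 and 9; vehicle-treated controls on the same schedule. Body weights recorded every other day.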

[20] = test system: Mus musculus; assay: Systemic toxicity in mouse B16F0 cells xenografted C57/BL/6J mouse assessed as reduction of body weight at 10 mg/kg, ip administered on day 1, 5, and 9 measured after 21 days; format: organism-based; design: dose 10 mg/kg, route intraperitoneal; settings: in vivo, 504 h; summary of the method: as §3
[21] = test system: Leishmania donovani; assay: Antimicrobial activity against promastigotes of Leishmania donovani assessed as inhibition of cell proliferation after 72 hrs by alamar blue assay; format: functional, organism-based
Summary of the method: (§4)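 Promastigotes at 5 × 10^4 cells/well in DME-L medium with 10% heat-inactivated FBS, hemin, xanthine and penicillin-streptomycin. Exposed to 0.03 nM to 64 µM compound for 72 h at 26 °C. Alamar blue added, incubated 15 h, dye reduction read by fluorescence ex 530/em 590 nm.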

[22] = test system: Trypanosoma brucei; assay: Antimicrobial activity against procyclic form of Trypanosoma brucei 427 assessed as inhibition of cell proliferation after 72 hrs by alamar blue assay; format: functional, organism-based; settings: Trypanosoma brucei, 427, 72 h
Summary of the method: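 T. brucei 427 procyclic forms grown in SDM 79 medium with 0.03 nM to 64 µM compound for 72 h at 26 °C. Proliferation read by Alamar blue reduction after a further 15 h, fluorescence ex 530/em 590 nm.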

[23] = test system: Plasmodium falciparum; assay: Antimicrobial activity against Plasmodium falciparum infected in human erythrocytes assessed as growth inhibition; format: functional, organism-based
Summary of the method: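 P. falciparum grown in human erythrocytes at 3–5% hematocrit in complete medium. In vitro growth assay at six concentrations, in triplicate, in three independent experiments.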

[24] = test system: Leishmania mexicana; assay: Antimicrobial activity against promastigotes of Leishmania mexicana assessed as inhibition of cell proliferation after 72 hrs by alamar blue assay; format: functional, organism-based; summary of the method: as §4

Structure (SMILES): COc1cc2cc(C(=O)Nc3cc(O)c4ncc(C)cc4c3CCCl)[nH]c2c(OC)c1OC
- CC50 [1]: > 100000 nM
- CC50 [2]: > 100000 nM
- CC50 [3]: < 10 nM
- CC50 [4]: > 100000 nM
- CC50 [5]: 2630 nM
- CC50 [6]: 6030 nM
- CC50 [7]: 275 nM
- CC50 [8]: > 100000 nM
- CC50 [9]: 135 nM
- CC50 [10]: 1550 nM
- CC50 [11]: > 100000 nM
- CC50 [12]: 11500 nM
- CC50 [13]: 2190 nM
- CC50 [14]: > 100000 nM
- CC50 [15]: > 100000 nM
- CC50 [16]: > 100000 nM
- Activity [17]: 1700 mm3
- Activity [18]: 2000 mm3
- Activity [19]: Non-toxic
- Activity [20]: Toxic
- IC50 [21]: 340 nM
- IC50 [22]: 56 nM
- IC50 [23]: 1.8 nM
- IC50 [24]: 119 nM
